Data published in ChEMBL document CHEMBL2321850, “Fragment-based discovery of 8-hydroxyquinoline inhibitors of the HIV-1 integrase-lens epithelium-derived growth factor/p75 (IN-LEDGF/p75) interaction” (J Med Chem, 2013).

What was measured:
[1] = test system: MT4; test: Cytotoxicity against human MT4 cells assessed as cell viability after 72 hrs by MTT assay; format: cell-based; details: mt4, 72 h
Summary of the method: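 MT-4 cells exposed to fivefold serial dilutions of compound run in parallel with the antiviral MTT cytopathic-effect assay; CC50 taken as the concentration killing 50% of MT-4 cells.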

[2] = test system: Human immunodeficiency virus; test: Antiviral activity against HIV infected human MT4 cells assessed as decrease of virus-induced cytopathic effect after 72 hrs by MTT assay; format: functional, organism-based; details: Human immunodeficiency virus 1, MT4, 72 h
Summary of the method: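 MT-4 cells infected with 100 to 300 CCID50 of HIV (CCID50 from virus-stock titration on MT-4) in presence of fivefold serial compound dilutions; protection from viral cytopathic effect read by MTT; EC50 = concentration giving 50% protection. CC50 in MT-4 cells measured in parallel.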

[3] = test system: Human immunodeficiency virus 1; test: Inhibition of HIV-1 FLAG-6x-His-tagged integrase interaction to FLAG-tagged LEDGF/p75 at 10 uM preincubated for 30 mins prior to LEDGF/p75 addition measured after 60 mins by quenching assay
[4] = target: T1, Human immunodeficiency virus type 1 integrase (Human immunodeficiency virus 1, UniProt Q7ZJM1); test: Inhibition of HIV-1 integrase strand transfer activity
[5] = target: T1, Human immunodeficiency virus type 1 integrase; test: Inhibition of HIV-1 integrase 3'-processing activity
[6] = test system: LNCaP; test: Cytotoxicity against human LNCAP cells assessed as inhibition of cell proliferation after 72 hrs by MTT assay; format: cell-based
[7] = Inhibition of HIV-1 His6-tagged integrase interaction to FLAG-tagged LEDGF/p75 preincubated for 30 mins prior to LEDGF/p75 addition measured after 60 mins by alphascreen assay; parameters: species or system Human immunodeficiency virus 1
Summary of the method: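 His6-tagged IN (300 nM final) preincubated with compound (20 µM final) 30 min at 4 °C, then FLAG-LEDGF/p75 (300 nM final) added for 60 min at 4 °C; Ni-chelate donor and anti-FLAG acceptor beads (20 µg/mL each) added, 1 h at 30 °C, light-protected; acceptor-bead emission read.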

[8] = Cytotoxicity against human LNCAP cells assessed as growth inhibition at 10 uM after 72 hrs by MTT assay; format: cell-based; details: read-out: Activity
[9] = Selectivity index, ratio of CC50 for human MT4 cells to EC50 for HIV infected human MT4 cells; format: toxicity, cell-based; details: MT4 cells (CC50) and HIV-infected MT4 cells (EC50)
Summary of the method: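 MT-4 cells infected with 100 to 300 CCID50 of HIV in the presence of fivefold serial compound dilutions. Protection against virus-induced cytopathic effect was read by MTT to give EC50. CC50 came from parallel MTT viability testing of uninfected MT-4 cells. Selectivity index was calculated as CC50/EC50.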

T1 sequence (Q7ZJM1 whole entry): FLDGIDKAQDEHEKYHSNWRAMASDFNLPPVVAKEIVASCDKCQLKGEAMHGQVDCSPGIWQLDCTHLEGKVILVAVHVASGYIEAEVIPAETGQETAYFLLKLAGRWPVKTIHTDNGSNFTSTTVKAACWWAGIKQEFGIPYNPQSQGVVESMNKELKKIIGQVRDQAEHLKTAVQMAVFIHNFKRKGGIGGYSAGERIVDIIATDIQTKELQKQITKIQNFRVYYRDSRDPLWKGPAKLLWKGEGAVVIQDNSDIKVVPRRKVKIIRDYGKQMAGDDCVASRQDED

SMILES	CC50 [1]	EC50 [2]	inhibition [3]	IC50 [4]	IC50 [5]	CC50 [6]	IC50 [7]	inhibition at 72 h, 10 µM [8]	selectivity ratio [9]
Cc1cccc(NCc2ccc(O)c3ncccc23)n1	2 µM	> 2 µM	< 50%	> 20 µM	> 20 µM	> 10 µM	2.8 µM		
Oc1ccc(CN2CCN(Cc3ccccc3)CC2)c2cccnc12	11 µM	> 11 µM	< 50%	> 20 µM	> 20 µM	> 10 µM	2.2 µM		
Oc1ccc(CNc2ccccc2Cl)c2cccnc12	34 µM	> 34 µM	< 50%	> 20 µM	> 20 µM	> 10 µM	4.8 µM		
Cc1ccccc1NCc1ccc(O)c2ncccc12	9 µM	> 9 µM	< 50%	> 20 µM	> 20 µM	> 10 µM	1.4 µM	0%	
COc1ccc(C(NC(C)=O)c2cc([N+](=O)[O-])c3cccnc3c2O)cc1OC (configuration not stated)	42 µM	> 42 µM	< 50%	> 20 µM	> 20 µM	> 10 µM	3.9 µM		
CCC(=O)NC(c1ccccc1OC)c1ccc2cccnc2c1O (configuration not stated)			< 50%	> 20 µM	> 20 µM	0.58 µM	2 µM		
CN1CCN(Cc2ccc(O)c3ncccc23)CC1	35 µM	> 35 µM	< 50%	> 20 µM	> 20 µM	> 10 µM	0.8 µM		
Cc1cccnc1NCc1ccc(O)c2ncccc12	11 µM	> 11 µM	< 50%	> 20 µM	> 20 µM	> 10 µM	3.5 µM		
Oc1ccc(CNc2cccc(C(F)(F)F)c2)c2cccnc12	10 µM	> 10 µM	< 50%	> 20 µM	> 20 µM	> 10 µM	2.9 µM		
Oc1ccc(Cc2ccc(O)c3ncccc23)c2cccnc12			< 50%	> 20 µM	> 20 µM	0.1 µM	2 µM		
COc1cccc(C(NC(C)=O)c2ccc3cccnc3c2O)c1 (configuration not stated)			< 50%	> 20 µM	> 20 µM	0.58 µM	2 µM		
Oc1ccc(CN2CCN(c3ccccn3)CC2)c2cccnc12	9 µM	> 9 µM	< 50%	> 20 µM	> 20 µM	> 10 µM	1.9 µM		
Oc1ccccc1C(Nc1nccs1)c1ccc2cccnc2c1O (configuration not stated)			< 50%	> 20 µM	> 20 µM	2.4 µM	4.7 µM		
Cc1cccc(NCc2ccc(O)c3ncccc23)c1C	13 µM	> 13 µM	< 50%	> 20 µM	> 20 µM	> 10 µM	3 µM		
Cc1ccc(NCc2ccc(O)c3ncccc23)cc1C	33.5 µM	17.9 µM	< 50%	> 20 µM	> 20 µM	> 10 µM	4.6 µM		2
Oc1ccc(CNc2ccc(C(F)(F)F)cc2)c2cccnc12	9 µM	> 9 µM	< 50%	> 20 µM	> 20 µM	> 10 µM	2.1 µM		
CCCC(=O)NC(c1ccc(OC)cc1)c1ccc2cccnc2c1O (configuration not stated)			< 50%	> 20 µM	> 20 µM	0.62 µM	4 µM		
Oc1c(Cl)cc(Cl)c2cccnc12 [CHLOROXINE]			< 50%	> 20 µM	> 20 µM	2.5 µM	4.3 µM		
CCC(=O)NC(c1cccs1)c1cc([N+](=O)[O-])c2cccnc2c1O (configuration not stated)			< 50%	> 20 µM	> 20 µM	5 µM	3.5 µM		
Cc1cccc(NCc2ccc(O)c3ncccc23)c1	9 µM	> 9 µM	< 50%	> 20 µM	> 20 µM	> 10 µM	4 µM		
Oc1ccc(CN2CCCCC2)c2cccnc12	9 µM	> 9 µM	< 50%	> 20 µM	> 20 µM	> 10 µM	0.4 µM		

SMILES	CC50 [1]	EC50 [2]	inhibition [3]	IC50 [4]	IC50 [5]	CC50 [6]	IC50 [7]	inhibition at 72 h, 10 µM [8]	selectivity ratio [9]
CCOC(=O)C1CCCN(Cc2ccc(O)c3ncccc23)C1 (configuration not stated)	9 µM	> 9 µM	< 50%	> 20 µM	> 20 µM	> 10 µM	2 µM		
CCC(=O)NC(c1ccc(OC)c(OC)c1)c1cc(Cl)c2cccnc2c1O (configuration not stated)			< 50%	> 20 µM	> 20 µM	3 µM	4 µM		
O=C(CC(Sc1cccc2cccnc12)c1ccc(OC(F)F)cc1)c1ccco1 (configuration not stated)	2 µM	> 2 µM	< 50%	> 20 µM	> 20 µM	0.8 µM	3 µM	73%	
O=C(CC(Sc1cccc2cccnc12)c1ccc(F)cc1)c1cccs1 (configuration not stated)			< 50%	> 20 µM	> 20 µM	> 10 µM	3 µM	21%	
COc1cccc(NCc2ccc(O)c3ncccc23)c1			< 50%	> 20 µM	> 20 µM	5 µM	3.2 µM		
CCN1CCN(Cc2ccc(O)c3ncccc23)CC1	42 µM	> 42 µM	< 50%	> 20 µM	> 20 µM	> 10 µM	1.2 µM		
CCOC(=O)N1CCN(Cc2ccc(O)c3ncccc23)CC1	9 µM	> 9 µM	< 50%	> 20 µM	> 20 µM	> 10 µM	1.5 µM		
CCC(=O)NC(c1ccc(OC)cc1)c1cc([N+](=O)[O-])c2cccnc2c1O (configuration not stated)	10 µM	> 10 µM	< 50%	> 20 µM	> 20 µM	> 10 µM	2.6 µM		
Cc1ccc(S(=O)(=O)NC(=O)Oc2cccc3cccnc23)cc1	2 µM	> 2 µM	< 50%	> 20 µM	> 20 µM	> 10 µM	1.7 µM	13%	
Cc1ccc(NCc2ccc(O)c3ncccc23)cc1	36.5 µM	15.4 µM	< 50%	> 20 µM	> 20 µM	> 10 µM	3.3 µM		2
CCOC(=O)C1CCN(Cc2ccc(O)c3ncccc23)CC1			< 50%	> 20 µM	> 20 µM	> 10 µM	2.2 µM		
CCC(=O)NC(c1ccco1)c1cc(Cl)c2cccnc2c1O (configuration not stated)			< 50%	> 20 µM	> 20 µM	0.72 µM	4 µM		
Oc1ccc(Cl)c2cccnc12 [CLOXYQUIN]			< 50%	> 20 µM	> 20 µM	5 µM	3.6 µM		
CCCC(=O)NC(c1ccccc1)c1ccc2cccnc2c1O (configuration not stated)			< 50%	> 20 µM	> 20 µM	0.68 µM	1.4 µM		
CC(=O)NC(c1ccc(N(C)C)cc1)c1cc(Cl)c2cccnc2c1O (configuration not stated)			< 50%	> 20 µM	> 20 µM	0.62 µM	4 µM		
CCOCc1ccc(O)c2ncccc12			< 50%	> 20 µM	> 20 µM	2 µM	2.4 µM		
Oc1ccc(CNc2ccccc2F)c2cccnc12	9 µM	> 9 µM	< 50%	> 20 µM	> 20 µM	> 10 µM	3.7 µM		
Oc1ccc(CN2CCN(c3ccccc3)CC2)c2cccnc12			< 50%	> 20 µM	> 20 µM	5 µM	2.1 µM		
CCOc1ccc(NCc2ccc(O)c3ncccc23)cc1	11 µM	> 11 µM	< 50%	> 20 µM	> 20 µM	> 10 µM	4 µM		
CC(=O)NC(c1ccccc1)c1cc(Cl)c2cccnc2c1O (configuration not stated)			< 50%	> 20 µM	> 20 µM	0.74 µM	3 µM		
